HGIII-sPLA2 inh – Blocks human group III sPLA2 activity; QFRET BODIPY PC-A2 liposome hydrolysis, fluorescence; hit rate 0.56% among 370,000; inhibition, % at 12.2 µM; AID 743126; Q9NZ20;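 active = inhibition above mean plus 3 SD of compounds lying within the high and low control bounds, cut at about 19% in these data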;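 note: 0% = median of test compound wells and 100% = no enzyme DMSO wells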
PLC-beta3 inh – blocks human PLC-beta3 enzyme activity; Q01970; Purified PLC-beta3, fluorogenic substrate, fluorescence; inhibition, % at 12.2 µM; hit rate 0.18% among 370,000; AID 720704; in the data active = inhibition above about 11%;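 note: 0% = median of compound wells on plate and 100% = full blocker control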
Target sequence (Q01970 whole entry, looked up): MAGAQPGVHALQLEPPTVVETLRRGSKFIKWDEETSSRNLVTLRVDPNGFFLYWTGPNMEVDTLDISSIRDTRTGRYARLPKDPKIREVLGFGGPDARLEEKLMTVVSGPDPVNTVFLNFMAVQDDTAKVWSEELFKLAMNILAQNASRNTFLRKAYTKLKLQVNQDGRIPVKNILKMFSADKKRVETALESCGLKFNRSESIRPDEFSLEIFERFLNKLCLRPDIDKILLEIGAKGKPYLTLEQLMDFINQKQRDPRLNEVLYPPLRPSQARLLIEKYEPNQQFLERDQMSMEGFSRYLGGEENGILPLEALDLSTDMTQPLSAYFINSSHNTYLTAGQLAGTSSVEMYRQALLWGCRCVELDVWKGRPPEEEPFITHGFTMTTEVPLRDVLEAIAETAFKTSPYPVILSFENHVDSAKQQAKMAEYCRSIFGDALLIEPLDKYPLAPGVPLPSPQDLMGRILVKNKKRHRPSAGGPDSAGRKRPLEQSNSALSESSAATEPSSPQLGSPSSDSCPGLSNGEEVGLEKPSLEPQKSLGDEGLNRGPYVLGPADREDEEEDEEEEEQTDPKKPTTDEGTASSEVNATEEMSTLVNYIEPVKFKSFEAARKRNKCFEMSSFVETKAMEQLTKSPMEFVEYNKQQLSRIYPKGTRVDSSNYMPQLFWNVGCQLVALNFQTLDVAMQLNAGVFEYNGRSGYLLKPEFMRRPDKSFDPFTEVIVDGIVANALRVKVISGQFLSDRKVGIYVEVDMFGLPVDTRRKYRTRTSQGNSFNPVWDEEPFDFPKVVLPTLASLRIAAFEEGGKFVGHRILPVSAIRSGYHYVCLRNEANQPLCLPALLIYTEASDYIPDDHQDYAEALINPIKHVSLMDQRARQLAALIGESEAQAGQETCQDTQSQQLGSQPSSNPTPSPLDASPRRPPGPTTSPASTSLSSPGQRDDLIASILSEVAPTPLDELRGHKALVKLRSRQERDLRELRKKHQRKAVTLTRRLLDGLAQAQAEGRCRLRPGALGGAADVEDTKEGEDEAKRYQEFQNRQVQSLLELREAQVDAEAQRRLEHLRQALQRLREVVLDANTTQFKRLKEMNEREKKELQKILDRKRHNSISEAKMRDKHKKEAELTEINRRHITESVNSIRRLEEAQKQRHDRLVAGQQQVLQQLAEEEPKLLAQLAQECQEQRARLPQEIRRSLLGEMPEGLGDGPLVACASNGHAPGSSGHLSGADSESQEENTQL
Tb MetRS inh – Trypanosoma brucei MetRS inhibition; hit rate 0.4% among 360,000; purified T. brucei MetRS, ATP depletion, Kinase-Glo luminescence; inhibition, % at 11.9 µM;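 active = inhibition above a per-plate cutoff of the control wells' mean inhibition plus 3 SD, cut at about 5.5% in these data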;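 note: 0% = DMSO wells median and 100% = median of wells with control inhibitor compound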
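Test system: purified T. brucei MetRS enzyme. Also added: ATP, methionine and E. coli bulk tRNA substrates. Compound: 11.9 µM single point. Schedule: 15 min enzyme-compound preincubation, 2 h reaction, 10 min detection, 25 °C. Signal: luciferase luminescence of residual ATP, Kinase-Glo. Evaluation: percent inhibition versus plate control medians. Controls: DMSO wells, low control.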
PLC-gamma1 inh – blocks human PLC-gamma1 enzyme activity; AID 720700; inhibition, % at 12.2 µM; hit rate 0.84% among 370,000; purified PLC-gamma1, fluorogenic substrate, fluorescence; P19174
DAGLB inhibitor – blocks human DAGLB lipase activity | Q8NCG7 | HEK293T DAGLB membrane lysate, EnzChek fluorogenic substrate | inhibition, % at 5.17 µM | hit rate 0.059% among 340,000 | AID 504411; in the data active = inhibition above about 34%;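 note: 0% = enzyme with vehicle and 100% = wells lacking enzyme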
PLCgamma1 ctr – PLC-gamma1 inhibition, counter-screen for PLC-beta3 hits | shares compounds with PLC-gamma1 inh | AID 743258 | inhibition, % at 12.3 µM | hit rate 3.1% among 3,300 | purified PLC-gamma1, fluorogenic substrate, fluorescence
PLCb3 confirm – confirmation of human PLC-beta3 inhibitors. shares compounds with PLC-gamma1 inh. purified PLC-beta3, fluorogenic substrate fluorescence. hit rate 1% among 3,300. AID 743261. inhibition, % at 12.3 µM; in the data active = inhibition above about 11%
An asterisk follows results filed as active; x = no result shown. The list is not random: actives were taken first. Their share in the collection is about 1.9%. Cut-off read from the data, not from the text of the source, unless noted: active = inhibition above about 9.5%; inactive = the rest.

SMILES	HGIII-sPLA2 inh	PLC-beta3 inh	Tb MetRS inh	PLC-gamma1 inh	DAGLB inhibitor	PLCgamma1 ctr	PLCb3 confirm
O=C(CN1C(=O)CSc2ccc(C(F)(F)F)cc21)Nc1ccccc1	6.6	2.4	0.6	14.0*	-2.0	1.9	3.1
Cc1cccc(NC(=O)C(=O)NCC2CCCN2S(=O)(=O)c2cccs2)c1 (stereo not given)	-11.9	-6.3	-0.2	9.5*	-1.6	-4.0	-4.7
CCC(C(=O)NCCCN1CCN(C)CC1)n1nc(C)c2sc3ccccc3c2c1=O (stereo not given)	7.9	-12.9	-0.2	9.6*	1.1	-3.5	-4.1
C[C@@H]1CCCCO[C@@H](CN(C)S(=O)(=O)c2ccccc2)[C@@H](C)CN([C@H](C)CO)C(=O)c2cc(NS(=O)(=O)c3ccc(F)cc3)ccc2O1	-39.1	8.1	0.3	16.6*	-1.2	-1.8	-5.5
CCCS(=O)(=O)c1c(S(=O)(=O)CCC)c2cnccn2c1C(=O)c1ccc(CC)cc1	0.0	-2.0	-0.8	-1.1	-3.2	x	x
O=C(O)c1ccccc1C(=O)NCc1cccnc1	9.0	14.2*	-1.2	5.0	-0.9	-5.0	3.0
Cc1ccc(S(=O)(=O)NCC2CCN(C(=O)C(=O)c3cccs3)CC2)cc1	0.2	-0.2	x	0.0	x	x	x
Cn1cc(CN2CCC(C(=O)NC(c3ccc(-c4ccccc4)cc3)c3cnccn3)CC2)c2ccccc21 (stereo not given)	-38.6	6.8	-0.1	12.0*	x	-0.7	-0.7
O=C(NCc1ccncc1)c1ccc2nc([C@@H]3O[C@H](CO)[C@H](O)[C@H](O)[C@H]3O)[nH]c2c1	11.5	6.8	0.0	5.1	x	x	x
Cc1ccc(NC(=O)C2C3CC4OC(=O)C2C4C3)cc1Cl (stereo not given)	-0.5	4.6	-0.4	9.6*	-3.6	-6.3	-6.2
COc1cccc(-c2ccc(CC[C@H]3O[C@H]4CC[C@H](CO)O[C@H]4C[C@H]3NS(C)(=O)=O)cc2)c1	-28.2	-0.6	x	0.1	x	x	x
CC(C)NC(=O)N(O)C1N(C(C)C)C(=O)N(Cc2ccc3c(c2)OCO3)C1(C)C (stereo not given)	-2.5	-2.8	-0.1	2.2	-1.6	x	x
N#CCC[C@@H]1CC[C@]2(CCCN(Cc3ccccc3)C2)O1	-0.1	4.2	x	-1.4	x	x	x
CC(C)CN(CC(C)C)C(=O)CSc1nc2cccnc2n1C	4.9	-3.4	x	-0.5	x	x	x
O=C(NCc1cccnc1)c1ccc(NC(=O)c2ccc([N+](=O)[O-])cc2)cc1	1.9	-0.5	-0.5	13.0*	-3.2	-1.7	-0.8
c1ccc(-c2nnc(SCC3CCCCO3)nc2-c2ccccc2)cc1 (stereo not given)	4.5	7.1	-0.9	16.9*	-14.1	-2.4	0.8
CC(=O)c1ccc(N2CCN(S(=O)(=O)c3cccc4nsnc34)CC2)cc1	9.8	5.5	-0.8	10.0*	0.7	-1.7	3.3
Cc1ccccc1C(=O)NNC(=O)c1cc(N)cc([N+](=O)[O-])c1	11.5	-2.6	-0.5	-0.8	0.9	x	x
CC1=C(C(=O)Nc2cccc(C(=O)NC(C)C)c2)SCCO1	-2.3	-2.6	-0.7	-0.6	-1.6	x	x
Cc1ccc(SCC(=O)NCC2CCCO2)cc1 (stereo not given)	9.0	2.9	0.0	11.2*	-2.1	-2.8	-1.0
O=C(N[C@@H](Cc1cccnc1)C(=O)N1CCC[C@H]1C(=O)NCCc1ccccc1Cl)c1ccc(Cl)c(Cl)c1	-8.8	2.4	x	3.3	x	x	x
COc1ccc(NC(=O)N(C)C[C@@H]2OCCCC[C@@H](C)Oc3ccc(NS(C)(=O)=O)cc3C(=O)N([C@H](C)CO)C[C@@H]2C)cc1	8.3	-1.0	x	1.8	x	x	x
CCN1CCN(CCc2nc3cc([N+](=O)[O-])ccc3n2C)CC1	-0.6	-3.5	0.9	12.2*	1.0	-0.6	2.1
CCC(C)(C(=O)NC1CCCC1)N(Cc1cccs1)C(=O)c1ccccn1 (stereo not given)	0.0	-1.4	-0.6	10.3*	-1.5	-6.6	-3.0
CCO[C@H]1OC(C(=O)N2CCN(Cc3ccc4c(c3)OCO4)CC2)=C[C@@H](c2csc3ccccc23)[C@@H]1CCCO	-42.7	11.0*	0.0	4.3	-5.4	-1.4	-0.6
SMILES	HGIII-sPLA2 inh	PLC-beta3 inh	Tb MetRS inh	PLC-gamma1 inh	DAGLB inhibitor	PLCgamma1 ctr	PLCb3 confirm
COC(=O)c1ccc2nc(-c3ccc(C)cc3)c(Cc3ccccc3)n2c1	-13.9	-81.8	x	-47.8	x	x	x
COc1ccc(NC(=O)Cn2c(C(C)C)nc(C)cc2=O)cc1Cl	12.7	3.4	-0.8	10.3*	2.9	-7.7	-3.9
CN1CCOc2ccc(S(=O)(=O)NCCc3ccc(Cl)cc3)cc21	-16.1	-6.8	-0.5	13.0*	-6.9	3.6	-0.3
COc1cccc(CN2CCN(S(=O)(=O)c3ccc(Br)cc3)CC2)c1	5.0	-0.8	-0.3	4.3	-9.7	x	x
CC(=O)Nc1c(C)nn(-c2ccc(C)c(C)c2)c1C	6.0	2.1	-0.9	9.6*	0.0	-4.5	-2.3
COC(=O)[C@]12C[C@H](CC(=O)NCc3ccc(C)o3)C(=O)N(Cc3ccccc3)C1=C[C@H](C(C)C)O[C@@H]2C1CC1	-7.3	8.0	x	2.2	x	x	x
Cc1ccc(F)cc1C(=O)N1CCCC(c2nc(-c3cccs3)no2)C1 (stereo not given)	-4.5	4.3	x	0.2	x	x	x
COc1ccc(/C=C/C=C2\NC(=S)NC2=O)cc1	2.5	-5.9	-0.6	-3.4	-0.2	x	x
CCCCc1ccc(NC(=S)N2CCN(C)CC2)cc1	8.3	-2.2	-0.2	-0.4	0.3	x	x
COc1ccc(C(=O)Nc2ccc(S(=O)(=O)N3CCCCC3C)cc2)c(OC)c1OC (stereo not given)	-14.7	11.9*	-0.2	10.3*	-8.6	3.2	-0.5
Cc1ccc(C(=O)NC(=S)Nc2cccc3nsnc23)cc1	2.6	-23.7	0.1	-16.7	-3.6	x	x
O=C(NCc1nc2ccccc2[nH]1)C1=C[C@H](C2CCCCC2)C[C@H](OCc2ccc(CO)cc2)O1	-3.8	-2.7	4.8	-1.3	-0.1	x	x
Cc1cc(NC(=O)CSc2nnc(-c3cccs3)n2N)no1	5.6	2.6	-0.3	9.9*	-1.3	-3.3	-6.1
N#Cc1ccccc1OCC(=O)NCCNC(=O)COc1ccccc1C#N	7.1	-5.5	-0.1	-2.6	3.0	x	x
Cc1cc(C)nc(NC(=O)CSc2nnnn2-c2ccccc2)n1	-2.2	0.7	-0.6	12.0*	1.8	-0.1	1.8
CN(C)S(=O)(=O)c1cc(NC(=O)COC(=O)CCc2ccccc2)ccc1Cl	-14.4	-12.2	0.6	-0.2	-8.4	x	x
COc1ccc(-c2ccc(C(=O)Nc3cccc(F)c3)c3occc23)c(C)c1	3.9	-27.9	-0.2	-22.0	x	x	x
COC(=O)[C@]12C[C@H](CC(=O)NCC3CCCCC3)C(=O)N(Cc3cccc4ccccc34)C1=C[C@H](C1CCCC1)O[C@@H]2C	8.5	0.7	x	10.9*	x	-0.6	-7.7
CC(C)(C)S(=O)(=O)/C(C#N)=C/c1cccn1S(=O)(=O)c1ccccc1	-1.2	3.0	0.6	15.8*	x	3.0	2.9

Compound activity as filed in PubChem.
